Measurements: publication PMC6431256 (Biochemistry, 2018)

Target: full-length Pin1 (Pin1FL) (Homo sapiens, UniProt Q13526)
Assay: NMR 15N-1H HSQC titration, binding to full-length Pin1
Outline: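 15N-labeled Pin1FL and Pin1WW were expressed separately in M9 medium with 15NH4Cl, induced with 1 mM IPTG at OD600 0.5 for 4 h, and purified by Ni affinity and gel filtration (20 mM HEPES pH 7.5, 50 mM NaCl, 5 mM EDTA; Pin1FL with 1 mM TCEP). Unlabeled phosphopeptides (dialyzed into matching buffer) were titrated at 0–637 µM into 100 µM protein. 1H-15N HSQC spectra were recorded at 25 °C and 600 MHz. Apparent KD was fitted from chemical shift changes, with 15N weighted 0.17.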

Sequence of full-length Pin1 (Pin1FL) (Q13526 whole entry): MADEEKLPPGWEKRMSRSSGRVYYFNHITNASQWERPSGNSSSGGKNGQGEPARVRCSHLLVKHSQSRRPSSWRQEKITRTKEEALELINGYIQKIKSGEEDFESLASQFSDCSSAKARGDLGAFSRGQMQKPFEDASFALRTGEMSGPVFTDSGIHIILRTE

- interaction strength with Pin1 among H1 peptides (Pin1FL and Pin1WW, in words): fairly low affinity
- apparent affinity for full-length Pin1 relative to WW domain (compared with Pin1WW): decrease
Substance: KVAKpSPKKAKAW [H1.5]
